Experimental findings from ChEMBL document CHEMBL4477235, “Evolution of a Novel, Orally Bioavailable Series of PI3Kδ Inhibitors from an Inhaled Lead for the Treatment of Respiratory Disease” (J Med Chem, 2016) are described below.

Data set [1] deals with Rattus norvegicus. The experiment in a line: Anti-inflammatory activity in Brown Norway rat acute OVA model of TH2-driven lung inflammation assessed as protection against eosinophil recruitment in bronchoalveolar lavage fluid at 3 mg/kg, po pretreated for 30 mins followed by OVA challenge by DAPI staining based flow cytometry. The class given is functional, organism-based. An outline of the steps:
(§1)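 Male Brown Norway rats (250–300 g) sensitized i.p. with 10 μg OVA plus 20 mg Al(OH)₃ on days 1 and 7. Oral compound given 30 min before intratracheal OVA challenge on day 21 or 28, under isoflurane. BAL taken 48 h post-challenge. Leucocytes counted by flow cytometry, gated on FSC/SSC, with DAPI+ dead cells excluded.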
On the technique in general: In flow cytometry, cells or beads pass a laser one at a time.

In data set [2] the target is Glycogen synthase kinase-3 beta (Homo sapiens, UniProt P49841). The experiment in a line: Inhibition of GSK3beta (unknown origin).
Chain of Glycogen synthase kinase-3 beta (P49841 whole entry): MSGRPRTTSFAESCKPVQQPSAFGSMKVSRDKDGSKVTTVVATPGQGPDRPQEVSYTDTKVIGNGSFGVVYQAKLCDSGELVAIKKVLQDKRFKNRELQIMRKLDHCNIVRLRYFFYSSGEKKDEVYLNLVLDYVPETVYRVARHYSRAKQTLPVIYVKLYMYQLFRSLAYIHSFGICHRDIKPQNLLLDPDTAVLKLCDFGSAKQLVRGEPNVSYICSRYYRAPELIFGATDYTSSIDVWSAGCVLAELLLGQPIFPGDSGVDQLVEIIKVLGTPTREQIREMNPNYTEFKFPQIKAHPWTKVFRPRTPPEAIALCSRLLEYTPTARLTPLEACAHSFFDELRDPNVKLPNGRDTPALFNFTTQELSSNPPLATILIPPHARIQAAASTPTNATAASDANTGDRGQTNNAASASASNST
Data set [3] can be described thus: Inhibition of DAGK (unknown origin). Set-up: species or system Homo sapiens.
The target in data set [4] is Tyrosine-protein kinase SYK (Homo sapiens, UniProt P43405). Put plainly: Inhibition of SYK (unknown origin).
The next data set deals with Sphingosine kinase 2 (Homo sapiens, UniProt Q9NRA0). The experiment in a line: Inhibition of SPHK2 (unknown origin).
The target in data set [5] is DNA-dependent protein kinase catalytic subunit (Homo sapiens) (UniProt P78527). Put plainly: Inhibition of DNA-PK (unknown origin).
Chain of DNA-dependent protein kinase catalytic subunit (Homo sapiens) (P78527 whole entry): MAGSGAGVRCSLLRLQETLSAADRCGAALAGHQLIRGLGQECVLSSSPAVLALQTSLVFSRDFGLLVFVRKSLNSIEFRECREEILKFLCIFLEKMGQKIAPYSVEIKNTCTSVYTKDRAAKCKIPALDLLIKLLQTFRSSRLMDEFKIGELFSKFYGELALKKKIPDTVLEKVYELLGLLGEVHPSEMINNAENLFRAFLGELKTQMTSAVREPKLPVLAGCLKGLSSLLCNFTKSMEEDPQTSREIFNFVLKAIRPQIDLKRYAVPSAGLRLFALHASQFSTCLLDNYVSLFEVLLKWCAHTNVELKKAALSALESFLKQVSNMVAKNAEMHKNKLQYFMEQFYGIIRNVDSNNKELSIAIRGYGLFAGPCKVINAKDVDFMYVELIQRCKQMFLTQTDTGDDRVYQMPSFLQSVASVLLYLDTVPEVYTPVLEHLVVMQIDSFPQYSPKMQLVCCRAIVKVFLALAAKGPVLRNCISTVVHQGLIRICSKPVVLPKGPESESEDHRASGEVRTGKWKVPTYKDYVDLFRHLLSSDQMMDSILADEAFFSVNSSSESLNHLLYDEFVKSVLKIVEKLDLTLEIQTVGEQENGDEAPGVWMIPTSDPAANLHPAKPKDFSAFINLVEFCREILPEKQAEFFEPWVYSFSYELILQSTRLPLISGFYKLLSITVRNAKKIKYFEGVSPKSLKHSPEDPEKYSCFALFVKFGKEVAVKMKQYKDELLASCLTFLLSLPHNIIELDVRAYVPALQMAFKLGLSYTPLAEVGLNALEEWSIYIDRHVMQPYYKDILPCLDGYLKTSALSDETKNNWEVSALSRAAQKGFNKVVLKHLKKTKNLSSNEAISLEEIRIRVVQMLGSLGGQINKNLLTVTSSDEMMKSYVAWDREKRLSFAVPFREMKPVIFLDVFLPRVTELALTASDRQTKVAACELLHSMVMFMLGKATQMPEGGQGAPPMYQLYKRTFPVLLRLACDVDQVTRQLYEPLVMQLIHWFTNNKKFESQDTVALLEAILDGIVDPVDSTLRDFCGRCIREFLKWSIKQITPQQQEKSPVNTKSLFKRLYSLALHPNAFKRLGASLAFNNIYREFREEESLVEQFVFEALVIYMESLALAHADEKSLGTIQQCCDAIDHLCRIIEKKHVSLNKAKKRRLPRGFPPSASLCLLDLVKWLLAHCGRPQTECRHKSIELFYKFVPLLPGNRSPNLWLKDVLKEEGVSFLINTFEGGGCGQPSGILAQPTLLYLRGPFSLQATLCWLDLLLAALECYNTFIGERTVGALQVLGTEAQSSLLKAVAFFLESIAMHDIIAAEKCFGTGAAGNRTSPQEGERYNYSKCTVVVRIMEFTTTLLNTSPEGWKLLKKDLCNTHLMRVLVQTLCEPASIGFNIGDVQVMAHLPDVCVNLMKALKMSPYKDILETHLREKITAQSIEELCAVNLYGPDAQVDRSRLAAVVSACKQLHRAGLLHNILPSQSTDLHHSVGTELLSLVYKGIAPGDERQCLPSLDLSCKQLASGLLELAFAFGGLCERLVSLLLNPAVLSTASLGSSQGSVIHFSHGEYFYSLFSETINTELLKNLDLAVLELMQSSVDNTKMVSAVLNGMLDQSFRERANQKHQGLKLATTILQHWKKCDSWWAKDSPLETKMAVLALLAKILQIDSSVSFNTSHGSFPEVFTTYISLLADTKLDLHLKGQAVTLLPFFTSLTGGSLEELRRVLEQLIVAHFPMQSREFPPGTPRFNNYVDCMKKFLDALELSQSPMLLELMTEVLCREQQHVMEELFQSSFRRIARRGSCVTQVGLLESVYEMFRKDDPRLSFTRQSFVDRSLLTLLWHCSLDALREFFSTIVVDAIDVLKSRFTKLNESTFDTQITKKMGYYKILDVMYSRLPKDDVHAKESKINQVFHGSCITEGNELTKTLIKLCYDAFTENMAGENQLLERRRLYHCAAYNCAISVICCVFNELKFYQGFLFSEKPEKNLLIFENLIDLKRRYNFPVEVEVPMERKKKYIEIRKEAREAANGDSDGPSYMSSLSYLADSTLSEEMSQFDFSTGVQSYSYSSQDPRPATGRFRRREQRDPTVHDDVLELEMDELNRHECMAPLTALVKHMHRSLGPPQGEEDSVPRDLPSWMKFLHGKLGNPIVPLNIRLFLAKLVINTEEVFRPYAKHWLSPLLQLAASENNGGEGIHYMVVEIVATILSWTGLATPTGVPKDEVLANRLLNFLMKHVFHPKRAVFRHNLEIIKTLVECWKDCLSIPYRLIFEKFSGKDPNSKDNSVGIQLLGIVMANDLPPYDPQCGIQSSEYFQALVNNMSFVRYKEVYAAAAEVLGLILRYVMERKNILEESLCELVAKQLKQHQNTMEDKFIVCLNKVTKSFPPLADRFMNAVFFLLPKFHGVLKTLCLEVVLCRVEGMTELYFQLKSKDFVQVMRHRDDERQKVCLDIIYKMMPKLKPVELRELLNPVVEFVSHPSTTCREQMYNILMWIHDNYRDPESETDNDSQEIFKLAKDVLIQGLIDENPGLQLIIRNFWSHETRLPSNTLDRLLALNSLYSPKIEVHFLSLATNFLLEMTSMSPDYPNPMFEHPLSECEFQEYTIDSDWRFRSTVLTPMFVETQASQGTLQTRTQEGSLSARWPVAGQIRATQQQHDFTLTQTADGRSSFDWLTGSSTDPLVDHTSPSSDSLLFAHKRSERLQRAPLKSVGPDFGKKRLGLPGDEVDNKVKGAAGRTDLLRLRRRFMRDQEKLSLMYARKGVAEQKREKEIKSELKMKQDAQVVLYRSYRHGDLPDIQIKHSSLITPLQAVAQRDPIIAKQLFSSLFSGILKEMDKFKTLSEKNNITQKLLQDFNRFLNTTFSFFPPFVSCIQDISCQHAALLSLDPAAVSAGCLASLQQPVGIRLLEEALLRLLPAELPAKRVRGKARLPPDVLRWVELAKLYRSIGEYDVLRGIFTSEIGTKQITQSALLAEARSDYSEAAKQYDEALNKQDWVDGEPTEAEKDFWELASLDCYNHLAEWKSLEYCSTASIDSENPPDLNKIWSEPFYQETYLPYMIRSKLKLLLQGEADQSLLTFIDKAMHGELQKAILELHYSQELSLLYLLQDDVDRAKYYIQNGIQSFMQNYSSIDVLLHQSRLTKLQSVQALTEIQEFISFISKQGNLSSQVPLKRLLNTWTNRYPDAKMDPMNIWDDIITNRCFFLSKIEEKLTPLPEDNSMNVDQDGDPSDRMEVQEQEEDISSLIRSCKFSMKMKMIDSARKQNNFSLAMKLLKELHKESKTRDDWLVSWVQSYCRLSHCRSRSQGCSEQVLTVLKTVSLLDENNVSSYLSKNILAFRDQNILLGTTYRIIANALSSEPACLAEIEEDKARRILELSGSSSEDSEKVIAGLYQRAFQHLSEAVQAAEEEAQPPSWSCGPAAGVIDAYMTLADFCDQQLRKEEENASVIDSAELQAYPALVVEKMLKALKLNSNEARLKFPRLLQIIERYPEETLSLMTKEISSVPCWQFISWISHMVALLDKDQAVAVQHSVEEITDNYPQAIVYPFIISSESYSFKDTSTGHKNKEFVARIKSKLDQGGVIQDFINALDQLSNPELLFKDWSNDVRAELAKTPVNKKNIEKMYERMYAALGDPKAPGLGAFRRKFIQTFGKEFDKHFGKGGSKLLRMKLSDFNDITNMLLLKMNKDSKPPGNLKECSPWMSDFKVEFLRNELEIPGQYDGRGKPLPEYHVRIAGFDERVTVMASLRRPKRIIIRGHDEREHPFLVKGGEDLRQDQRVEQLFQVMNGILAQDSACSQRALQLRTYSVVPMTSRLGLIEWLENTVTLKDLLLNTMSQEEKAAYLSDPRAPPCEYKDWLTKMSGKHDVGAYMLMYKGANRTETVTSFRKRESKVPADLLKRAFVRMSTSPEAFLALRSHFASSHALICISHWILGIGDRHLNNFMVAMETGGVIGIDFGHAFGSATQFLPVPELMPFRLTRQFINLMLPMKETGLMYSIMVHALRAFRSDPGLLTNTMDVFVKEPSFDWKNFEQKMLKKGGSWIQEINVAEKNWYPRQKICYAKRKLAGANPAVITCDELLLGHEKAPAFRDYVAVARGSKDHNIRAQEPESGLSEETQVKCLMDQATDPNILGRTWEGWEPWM
Data set [6] concerns the target Inhibitor of nuclear factor kappa-B kinase subunit alpha (Homo sapiens, UniProt O15111). Put plainly: Inhibition of IKK1 (unknown origin).
Data set [7] is described as follows: AUC(infinity) in Brown Norway rat acute OVA model of TH2-driven lung inflammation at 3 mg/kg, po pretreated for 30 mins followed by OVA challenge. The data set is classed as ADME, organism-based. Further details: dose 3 mg/kg, time infinity, route oral. The conditions noted are these: in vivo. Summed up: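 Male Brown Norway rats weighing 250–300 g were sensitised intraperitoneally with 10 μg OVA plus 20 mg Al(OH)₃ in 1 mL on days 1 and 7. On day 21 or 28 they were challenged intratracheally with 0.2 mL OVA under isoflurane. Compound was dosed orally 30 min before challenge. Blood exposure was measured in the same animals, with the 1 h post-dose concentration also recorded.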

Data set [8] relates to Rattus norvegicus. Put plainly: Anti-inflammatory activity in Brown Norway rat acute OVA model of TH2-driven lung inflammation assessed as protection against eosinophil recruitment in bronchoalveolar lavage fluid at 9 mg/kg, po pretreated for 30 mins followed by OVA challenge by DAPI staining based flow cytometry. The data set is classed as functional, organism-based. Summed up:
as §1

Data set [9] is described as follows: Fraction unbound in Wistar Han rat at 1 mg/kg after 1 hr by HPLC analysis. The data set is classed as ADME, organism-based. The conditions noted are these: in vivo. An outline of the steps:
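Unbound concentration at 1 h post-dose estimated by an internal algorithm from binding to HPLC columns coated with HSA and α-glycoprotein.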

A short description of data set [10]: Clearance in Sprague-Dawley rat at 1 mg/kg, iv measured up to 7 hrs by LC-MS/MS analysis relative to liver blood flow. The data set is classed as ADME, organism-based. The settings on record: in vivo. Summed up:
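Male Sprague Dawley rats (n = 2/route), intravenous dose as a solution in DMSO/PEG200/water (5:45:50 v/v/v) at 2 mL/kg. Serial tail-vein blood sampling over 0–7 h. LC–MS/MS quantification of parent. Noncompartmental analysis.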

For the next data set, the species on record is Homo sapiens. Put plainly: Selectivity ratio of IC50 for PI3Kgamma (unknown origin) to IC50 for PI3Kdelta (unknown origin). An outline of the steps: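 Ratio of each isoform's HTRF IC50 to the PI3Kδ HTRF IC50. Enzymes were preincubated 15 min with 4-fold compound dilutions in HEPES pH 7.0, MgCl2, DTT buffer. […] PIP2 was 5 µM for δ and 8 µM for α/β/γ. 60 min reaction, then EDTA quench with GRP-1 PH domain/APC/Eu detection. Four-parameter fit.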

Data set [11] addresses Leucine-rich repeat serine/threonine-protein kinase 2 (Homo sapiens, UniProt Q5S007). The experiment in a line: Inhibition of LRRK2 (unknown origin).
In data set [12] the target is T1, Phosphatidylinositol 4,5-bisphosphate 3-kinase catalytic subunit delta isoform (Homo sapiens, UniProt O00329).
T1 sequence (O00329 whole entry): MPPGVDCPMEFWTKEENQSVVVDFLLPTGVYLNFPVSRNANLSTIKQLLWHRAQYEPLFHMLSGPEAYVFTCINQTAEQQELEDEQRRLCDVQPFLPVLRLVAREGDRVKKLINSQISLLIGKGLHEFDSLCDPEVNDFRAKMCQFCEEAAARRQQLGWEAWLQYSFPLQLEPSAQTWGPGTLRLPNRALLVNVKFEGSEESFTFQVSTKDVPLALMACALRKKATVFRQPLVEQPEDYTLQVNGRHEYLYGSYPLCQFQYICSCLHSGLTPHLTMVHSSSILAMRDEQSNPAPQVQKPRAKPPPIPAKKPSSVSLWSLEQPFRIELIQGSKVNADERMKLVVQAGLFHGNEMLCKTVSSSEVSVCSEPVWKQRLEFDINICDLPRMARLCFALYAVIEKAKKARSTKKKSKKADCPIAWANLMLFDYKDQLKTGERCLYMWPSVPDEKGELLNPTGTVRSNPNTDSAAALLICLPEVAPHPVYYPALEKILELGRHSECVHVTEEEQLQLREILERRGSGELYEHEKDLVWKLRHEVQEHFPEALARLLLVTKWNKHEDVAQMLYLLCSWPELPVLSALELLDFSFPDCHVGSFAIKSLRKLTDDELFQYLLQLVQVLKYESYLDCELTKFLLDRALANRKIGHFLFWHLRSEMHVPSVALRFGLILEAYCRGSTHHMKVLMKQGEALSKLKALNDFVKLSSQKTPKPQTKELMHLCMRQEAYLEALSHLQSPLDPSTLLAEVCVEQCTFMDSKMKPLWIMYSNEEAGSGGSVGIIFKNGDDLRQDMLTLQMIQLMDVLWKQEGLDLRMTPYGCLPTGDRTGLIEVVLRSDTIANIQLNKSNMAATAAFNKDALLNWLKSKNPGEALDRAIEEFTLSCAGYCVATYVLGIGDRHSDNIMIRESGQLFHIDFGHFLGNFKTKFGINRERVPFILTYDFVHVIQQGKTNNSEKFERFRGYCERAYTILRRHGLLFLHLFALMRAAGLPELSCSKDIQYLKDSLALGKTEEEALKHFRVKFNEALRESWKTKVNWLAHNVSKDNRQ

Data set [13] can be described thus: Clearance in human liver microsomes at 0.5 uM measured up to 30 mins by LC-MS/MS analysis. The class given is ADME, Microsome. The settings on record: 0.5 h. For orientation: Microsomes from liver hold many membrane-bound enzymes, among them those of drug oxidation.
Data set [14] can be described thus: Oral bioavailability in Sprague-Dawley rat at 3 mg/kg measured up to 7 hrs by LC-MS/MS analysis. The data set is classed as ADME, organism-based. The conditions noted are these: in vivo, 7 h. An outline of the steps:
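Male Sprague Dawley rats, n = 2 per route, were dosed discretely at 3 mg/kg orally or 1 mg/kg intravenously. The dosing solution was DMSO/PEG200/water (5:45:50 v/v/v). Serial tail-vein blood samples were taken over 0–7 h, and parent compound was quantified by LC–MS/MS. Parameters were estimated by noncompartmental analysis.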

The nature of data set [15]: Drug uptake in blood of Brown Norway rat acute OVA model of TH2-driven lung inflammation at 3 mg/kg, po pretreated for 30 mins followed by OVA challenge measured 1 hr post dose. The class given is ADME, organism-based. The settings on record: read-out: Drug uptake. Summed up: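 Sensitized Brown Norway rats given oral compound 30 min before intratracheal OVA challenge. Blood concentration taken 1 h after dosing, i.e. 30 min after challenge.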

In data set [16] the target is Phosphatidylinositol 4-kinase alpha (Homo sapiens, UniProt P42356). Put plainly: Inhibition of PIK4A (unknown origin).
Another data set deals with Aurora kinase B (Homo sapiens, UniProt Q96GD4). The experiment in a line: Inhibition of Aurora B (unknown origin).
Chain of Aurora kinase B (Q96GD4 whole entry): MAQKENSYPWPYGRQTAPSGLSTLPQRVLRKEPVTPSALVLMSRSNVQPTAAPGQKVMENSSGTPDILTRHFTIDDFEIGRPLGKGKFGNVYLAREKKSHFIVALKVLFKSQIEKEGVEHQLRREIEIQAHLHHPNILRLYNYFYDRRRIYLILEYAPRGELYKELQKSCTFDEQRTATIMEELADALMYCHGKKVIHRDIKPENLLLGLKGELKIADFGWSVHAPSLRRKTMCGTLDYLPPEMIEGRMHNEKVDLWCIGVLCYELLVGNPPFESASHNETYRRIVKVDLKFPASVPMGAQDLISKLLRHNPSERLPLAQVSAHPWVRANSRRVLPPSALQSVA

Several values for one entry are separate records, joined by “and”; a condition that tells them apart may be missing. Equal entries are not always repeated. Activity calls are given as the source filed them. The calls are words filed in the database; no cut-off is given here. Bounds are passed on as bounds.

`COc1ncc(-c2cc3c(c(NC(=O)CN4CCOCC4)c2)COC3)cc1NS(C)(=O)=O`: the outcome with Rattus norvegicus [1] was Active. For the same compound, the IC50 in data set [2] is over 10 µM; in data set [4], over 10 µM; at Sphingosine kinase 2, over 10 µM; in data set [6] it was over 10 µM; in [11], over 10 µM; in data set [12] it was 0.158 to 0.251 µM and 0.25 µM. Also, the IC50 (in [16]; at Aurora kinase B) was over 10 µM throughout. In data set [3], this compound returned a negative logarithm of the IC50 (pIC50) of under 5. For the same compound, the pIC50(app) in data set [5] came out at 5.6. For the same compound, in data set [7], the AUC(0-inf) is 454 ng·h/mL. Further, in the data set with Rattus norvegicus [8], the outcome was inactive. Further, in data set [9], the “Drug uptake(free)” value is 0.089 µM. This compound also came in with a CL in data set [10] of under 20%. For the same compound, the Ratio IC50 in the data set listed under Homo sapiens was determined as 50. The compound also displayed a CLH in [13] of under 0.5 mL/min/g. Moreover, the F in data set [14] is listed as 54%. For the same compound, the concentration at 1 h in data set [15] was 190 nM.

Usually IC50 stands for the point on the concentration scale where inhibition reaches its midpoint. For orientation: pIC50 means the IC50 on a negative log10 scale, so that one unit is a factor of ten. The term AUC(0-inf) denotes total exposure, with the tail of the curve extrapolated.
